Laboratory results reported in ChEMBL document CHEMBL3351994, “Synthesis and biological evaluation of novel millepachine derivatives as a new class of tubulin polymerization inhibitors” (J Med Chem, 2014).
In brackets after ≈: the same amount, converted by molar mass.

Legend:
[1] = test system: HUVEC; assay: Cytotoxicity in HUVECs after 48 hrs by MTT assay; format: cell-based; conditions: Homo sapiens
In short: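 HUVEC proliferation measured by MTT after 48 h exposure. IC50 derived from the dose–response.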

[2] = test system: HepG2; assay: Induction of apoptosis in human HepG2 cells assessed as viable cells at 50 nM after 24 hrs by annexin-V-FITC and propidium iodide staining based flow cytometry (reference value: 93.2%); format: functional; conditions: HepG2, 24 h, read-out: Activity
[3] = Solubility in PBS solution by nephelometry; format: physicochemical
In short: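 Maximum soluble concentration in PBS, determined by nephelometry.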

[4] = test system: HepG2; assay: Induction of apoptosis in human HepG2 cells assessed as necrotic cells at 100 nM after 24 hrs by annexin-V-FITC and propidium iodide staining based flow cytometry (reference value: 2.16%); format: functional
In short: (§1)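 HepG2 cells treated with 50, 100 or 200 nM compound or DMSO vehicle for 24 or 48 h at 37 °C. Labeled with annexin-V-FITC and PI and analyzed by flow cytometry. Cells classified as early apoptotic (annexin-V+/PI−), late apoptotic (annexin-V+/PI+) or necrotic (annexin-V−/PI+).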

[5] = Antiproliferative activity against taxol resistant human HCT8 cells assessed as inhibition of cell proliferation after 48 hrs by MTT assay; format: functional, cell-based; conditions: HCT-8, 48 h
In short: (§2)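 Cells grown at 37 °C in humidified 5% CO2. K562, C26 and HCT lines in RPMI-1640; other lines in DMEM; both media with 10% FBS, penicillin and streptomycin. 1000 cells/well seeded, incubated overnight, then compound at various doses for 48 h. MTT added for 4 h, formazan dissolved in DMSO, absorbance read at 590 nm. IC50 from dose–response curves, mean ± SEM of at least three independent experiments.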

[6] = test system: HepG2; assay: Induction of cell cycle arrest in human HepG2 cells assessed as accumulation at G0/G1 phase at 50 nM after 24 hrs by propidium iodide staining based flow cytometry (reference value: 58.2%); format: functional
[7] = test system: HepG2; assay: Induction of apoptosis in human HepG2 cells assessed as early apoptotic cells at 50 nM after 48 hrs by annexin-V-FITC and propidium iodide staining based flow cytometry (reference value: 3.63%); format: functional; in short: as §1
[8] = test system: A2780; assay: Resistance index, ratio of IC50 for taxol resistant human […] cells to IC50 for parental human […] cells; format: functional
[9] = test system: A-375; assay: Antiproliferative activity against human A375 cells assessed as inhibition of cell proliferation after 48 hrs by MTT assay; format: functional, cell-based; conditions: A-375, 48 h; in short: as §2
[10] = test system: HepG2; assay: Induction of apoptosis in human HepG2 cells assessed as early apoptotic cells at 100 nM after 48 hrs by annexin-V-FITC and propidium iodide staining based flow cytometry (reference value: 3.63%); format: functional; in short: as §1
[11] = Antiproliferative activity against adriamycin resistant human MCF7/ADR cells assessed as inhibition of cell proliferation after 48 hrs by MTT assay; format: functional, cell-based; conditions: NCI/ADR-RES; in short: as §2
[12] = Antiproliferative activity against cisplatin resistant human […] cells assessed as inhibition of cell proliferation after 48 hrs by MTT assay; format: functional, cell-based; conditions: A2780cisR; in short: as §2
[13] = Volume of distribution at steady state in rat at 2.25 mg/kg, iv; format: ADME, organism-based; parameters: dose 2.25 mg/kg, route intravenous; conditions: in vivo, read-out: Vdss
[14] = test system: HepG2; assay: Induction of apoptosis in human HepG2 cells assessed as early apoptotic cells at 200 nM after 24 hrs by annexin-V-FITC and propidium iodide staining based flow cytometry (reference value: 3.63%); format: functional; in short: as §1
[15] = test system: HepG2; assay: Induction of cell cycle arrest in human HepG2 cells assessed as accumulation at G0/G1 phase at 100 nM after 24 hrs by propidium iodide staining based flow cytometry (reference value: 58.2%); format: functional
[16] = test system: Rattus norvegicus; assay: AUC in rat at 9 mg/kg, po; format: ADME, organism-based, Plasma; parameters: dose 9 mg/kg, route oral; conditions: in vivo
In short: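 Rat pharmacokinetics; oral and intravenous dosing, with group sizes of 5, 5 and 4 rats. Parameters derived: systemic clearance, volume of distribution, area under the plasma concentration–time curve, maximum plasma concentration and percent oral bioavailability.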

[17] = test system: HepG2; assay: Induction of apoptosis in human HepG2 cells assessed as late apoptotic cells at 200 nM after 24 hrs by annexin-V-FITC and propidium iodide staining based flow cytometry (reference value: 1.03%); format: functional; in short: as §1
[18] = test system: HepG2; assay: Induction of apoptosis in human HepG2 cells assessed as early apoptotic cells at 50 nM after 24 hrs by annexin-V-FITC and propidium iodide staining based flow cytometry (reference value: 3.63%); format: functional; in short: as §1
[19] = test system: U-251; assay: Antiproliferative activity against human U251 cells assessed as inhibition of cell proliferation after 48 hrs by MTT assay; format: functional, cell-based; conditions: U-251, 48 h; in short: as §2
[20] = test system: HepG2; assay: Induction of apoptosis in human HepG2 cells assessed as late apoptotic cells at 200 nM after 48 hrs by annexin-V-FITC and propidium iodide staining based flow cytometry (reference value: 1.03%); format: functional; in short: as §1
[21] = test system: HepG2; assay: Induction of apoptosis in human HepG2 cells assessed as early apoptotic cells at 100 nM after 24 hrs by annexin-V-FITC and propidium iodide staining based flow cytometry (reference value: 3.63%); format: functional; in short: as §1
[22] = test system: Rattus norvegicus; assay: Systemic clearance in rat at 2.25 mg/kg, iv; format: ADME, organism-based; parameters: dose 2.25 mg/kg, route intravenous; conditions: in vivo
[23] = test system: HepG2; assay: Induction of cell cycle arrest in human HepG2 cells assessed as accumulation at S phase phase at 100 nM after 24 hrs by propidium iodide staining based flow cytometry (reference value: 30.6%); format: functional
[24] = test system: HepG2; assay: Induction of apoptosis in human HepG2 cells assessed as viable cells at 100 nM after 24 hrs by annexin-V-FITC and propidium iodide staining based flow cytometry (reference value: 93.2%); format: functional; conditions: HepG2, 24 h, read-out: Activity
[25] = test system: HepG2; assay: Induction of apoptosis in human HepG2 cells assessed as late apoptotic cells at 100 nM after 24 hrs by annexin-V-FITC and propidium iodide staining based flow cytometry (reference value: 1.03%); format: functional; in short: as §1
[26] = test system: HepG2; assay: Induction of apoptosis in human HepG2 cells assessed as viable cells at 200 nM after 48 hrs by annexin-V-FITC and propidium iodide staining based flow cytometry (reference value: 93.2%); format: functional; conditions: HepG2, 48 h, read-out: Activity
[27] = test system: HepG2; assay: Induction of cell cycle arrest in human HepG2 cells assessed as accumulation at G2/M phase phase at 200 nM after 24 hrs by propidium iodide staining based flow cytometry (reference value: 11.2%); format: functional
[28] = test system: HepG2; assay: Induction of apoptosis in human HepG2 cells assessed as late apoptotic cells at 50 nM after 24 hrs by annexin-V-FITC and propidium iodide staining based flow cytometry (reference value: 1.03%); format: functional; in short: as §1
[29] = Antiproliferative activity against taxol resistant human […] cells assessed as inhibition of cell proliferation after 48 hrs by MTT assay; format: functional, cell-based; conditions: A2780, 48 h; in short: as §2
[30] = test system: HepG2; assay: Induction of apoptosis in human HepG2 cells assessed as necrotic cells at 50 nM after 24 hrs by annexin-V-FITC and propidium iodide staining based flow cytometry (reference value: 2.16%); format: functional

Structure (SMILES): COc1ccc(/C=C/C(=O)c2ccc(OC)c3c2OC(C)(C)C=C3)cc1N
- IC50 [1]: 450 nM
- viability at 0.05 µM [2]: 88.8%
- solubility kinetic [3]: 8 µg/mL (≈ 21.9 µM)
- Activity [4]: 3.83%
- IC50 [5]: 152 nM
- Activity [6]: 56.6%
- Activity [7]: 13.45%
- Ratio IC50 [8]: 4.2
- IC50 [9]: 22 nM
- Activity [10]: 16.34%
- IC50 [11]: 17 nM
- IC50 [12]: 14 nM
- Vd [13]: 21 L/kg
- Activity [14]: 11.45%
- Activity [15]: 34.8%
- AUC [16]: 2040 ng·h/mL
- Activity [17]: 23.46%
- Activity [18]: 2.21%
- IC50 [19]: 24 nM
- Activity [20]: 34.72%
- Activity [21]: 9.65%
- CL [22]: 20 mL/min/kg
- Activity [23]: 27.8%
- viability at 0.1 µM [24]: 74.1%
- Activity [25]: 12.43%
- viability at 0.2 µM [26]: 41.7%
- Activity [27]: 43.3%
- Activity [28]: 4.28%
- IC50 [29]: 84 nM
- Activity [30]: 4.71%
